Source: ChEMBL document CHEMBL1123678, “Octahydropyrazino[2',3':3,4]pyrido[1,2-a]indoles. A new class of potent antihypertensive agents” (1987)
Activity calls are given as the source filed them. The calls are words filed in the database; no cut-off is given here.

Experiments:
[1] = tested on: Rattus norvegicus; test: Antihypertensive activity was determined in cannulated spontaneously hypertensive rats(SHR) and maximum decrease of mean arterial blood pressure (MABP) at 50 mg/kg oral dose; assay type: functional, Artery
Procedure, shortened: (§1)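 Cannulated SHR given compound by gastric gavage in 0.5% methylcellulose (5 mL/kg), doses 0.1–50 mg/kg, 4–8 animals per dose, after 1-h equilibration. MABP recorded for 4 h; maximal % decrease reported with time to peak effect. Significance by two-way analysis of variance.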

[2] = tested on: Rattus norvegicus; test: Antihypertensive activity was determined in cannulated spontaneously hypertensive rats(SHR) and maximum decrease of mean arterial blood pressure (MABP) at 10 mg/kg oral dose; assay type: functional, Artery; procedure, shortened: as §1
[3] = tested on: Rattus norvegicus; test: Vasopressor responses to epinephrine as a measure of the alpha-1-adrenoceptor blocking activity at 10 mg/kg administered orally was reported to be reversed; assay type: functional, organism-based; parameters: dose 10 mg/kg
[4] = tested on: Rattus norvegicus; test: Antihypertensive activity was determined in cannulated spontaneously hypertensive rats(SHR) and maximum decrease of mean arterial blood pressure (MABP) at 1 mg/kg oral dose; assay type: functional, Artery; procedure, shortened: as §1
[5] = tested on: Rattus norvegicus; test: Vasopressor responses to epinephrine as a measure of the alpha-1-adrenoceptor blocking activity at 1 mg/kg administered orally was reported to be reversed; assay type: functional, organism-based; parameters: dose 1 mg/kg
[6] = tested on: Rattus norvegicus; test: Antihypertensive activity was determined in cannulated spontaneously hypertensive rats(SHR) and heart rate response was reported to reduce by 10-25% after 4 hr at a peroral dose of 10 mg/kg; assay type: functional, organism-based; parameters: dose 10 mg/kg
[7] = tested on: Rattus norvegicus; test: Vasopressor responses to epinephrine as a measure of the alpha-1-adrenoceptor blocking activity at 10 mg/kg administered orally was reported to have no change; assay type: functional, organism-based; parameters: dose 10 mg/kg
[8] = tested on: Rattus norvegicus; test: Antagonism of vasopressor responses to epinephrine as a measure of the alpha-1-adrenoceptor blocking activity at 10 mg/kg administered orally was reported to have no change; assay type: functional, organism-based; parameters: dose 10 mg/kg
[9] = tested on: Rattus norvegicus; test: Antihypertensive activity was determined in cannulated spontaneously hypertensive rats(SHR) and heart rate response was reported to be reduce by 10-25% after 4 hr at a dose of 50 mg/kg; assay type: functional, organism-based; parameters: dose 50 mg/kg
[10] = tested on: Rattus norvegicus; test: Vasopressor responses to epinephrine as a measure of the alpha-1-adrenoceptor blocking activity at 10 mg/kg administered orally was reported to be antagonized; assay type: functional, organism-based; parameters: dose 10 mg/kg
[11] = tested on: Rattus norvegicus; test: Antihypertensive activity was determined in cannulated spontaneously hypertensive rats(SHR) and maximum decrease of mean arterial blood pressure (MABP) at 5 mg/kg oral dose; assay type: functional, Artery; procedure, shortened: as §1

In the case of `Cc1c2n(c3ccccc13)CCC1C2N(C)CCN1C.Cl.Cl` (stereo not given), the “Decrease in MABP” value [1] was 12%.
`CCN1CCN(CC)C2c3c(C)c4cc(Br)ccc4n3CCC21.Cl` (stereo not given) was tested, and the “Decrease in MABP” value [2] was 15% and the Activity [3] was “Vasopressor response reversed”.
With `CCCCN1CCN(CC)C2CCn3c(c(C)c4ccccc43)C21.Cl.Cl` (stereo not given) the “Decrease in MABP” value [2] was 36%, the “Decrease in MABP” value [4] was 16% and the Activity [5] was “Vasopressor response reversed”. For the same molecule, the HR [6] was “Heart rate response was reported to reduce by 10-25% after 4 hr at a peroral dose of 10 mg/kg” and the Activity [3] was “Vasopressor response reversed”.
For `Cc1c2n(c3ccccc13)CCC1C2NCCN1CCOc1ccccc1` (stereo not given), the “Decrease in MABP” value [2] was 7% and the Activity [7] was “inactive”.
For `CCN1CCNC2CCn3c(c(C)c4ccccc43)C21` (stereo not given), the “Decrease in MABP” value [2] was 14%, the Activity [8] was “inactive” and the HR [6] was “Heart rate response was reported to reduce by 10-25% after 4 hr at a peroral dose of 10 mg/kg”.
`CCN1CCN(CC)[C@H]2c3c(C)c4ccccc4n3CC[C@H]21.Cl.Cl` was tested, and the “Decrease in MABP” value [1] was 25% and the HR [9] was “Heart rate response was reported to be reduce by 10-25% after 4 hr at a dose of 25 mg/kg”.
`CCN1CCN(C(C)C)C2CCn3c(c(C)c4cc(Br)ccc43)C21.Cl.Cl` (stereo not given) was tested, and the Decrease in MABP [1] was 20%.
`Cc1c2n(c3ccccc13)CCC1C2NCCN1C(C)C.Cl.Cl` (stereo not given) was tested, and the “Decrease in MABP” value [2] was 12% and the Activity [10] was “Vasopressor response antagonized”.
`Cc1c2n(c3ccccc13)CCC1C2N(C)CCN1C` (stereo not given) was tested, and the “Decrease in MABP” value [2] was 23% and the “Decrease in MABP” value [11] was 13%.
